Results as given in ChEMBL document CHEMBL4316598, “Synthesis, antiproliferative and apoptosis induction potential activities of novel bis(indolyl)hydrazide-hydrazone derivatives” (Bioorg Med Chem, 2019).
Activity calls are given as the source filed them. No cut-off for these calls is given here.

Columns and labels:
MCF7 [1] = test: Induction of apoptosis in human MCF7 cells assessed as necrotic cells at 1 uM after 16 hrs by annexin-V FITC/propidium iodide staining based flow cytometric analysis relative to control; format: functional
Method in brief: (§1)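 Cells were grown in DMEM with 10% heat-inactivated FBS at 37 °C and 5% CO₂, then plated at 500,000 cells/well in 24-well plates. They were treated from a DMSO stock (DMSO ≤0.1%) for 8, 12 or 16 h. After a PBS wash, cells were resuspended in binding buffer (10 mM HEPES pH 7.4, 2.5 mM CaCl₂, 140 mM NaCl, 0.1% BSA), stained 40 min with FITC-annexin V, then with PI, and run on the flow cytometer immediately. Values are the mean of three independent experiments.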

HeLa [2] = test: Induction of apoptosis in human HeLa cells assessed as necrotic cells at 1 uM after 8 hrs by annexin-V FITC/propidium iodide staining based flow cytometric analysis relative to control; format: functional; method in brief: as §1
HeLa [3] = test: Induction of apoptosis in human HeLa cells assessed as necrotic cells at 1 uM after 12 hrs by annexin-V FITC/propidium iodide staining based flow cytometric analysis relative to control; format: functional; method in brief: as §1
HeLa [4] = test: Induction of apoptosis in human HeLa cells assessed as late apoptotic cells at 1 uM after 16 hrs by annexin-V FITC/propidium iodide staining based flow cytometric analysis relative to control; format: functional; method in brief: as §1
HeLa [5] = test: Induction of nitric oxide production in human HeLa cells at 5 uM measured over 8 hrs by Griess reaction based assay relative to control; format: functional
Method in brief: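 Cells seeded at 2×10^6 cells/well for 12 h, then exposed to 1, 5 and 10 μM compound for 8 h at 37 °C. Culture supernatant mixed with Griess reagent (0.002% N-1-naphthyl-ethylenediamine dihydrochloride, 0.5% sulfanilic acid, 14% glacial acetic acid). Nitrite read by absorbance at 550 nm and compared with vehicle group.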

[6] = biological target: T1, Tyrosine-protein phosphatase non-receptor type 1 (Homo sapiens) (UniProt P18031); test: Inhibition of recombinant human PTP1B using 6,8-difluoro-4-methylumbelliferyl phosphate fluorogenic substrate measured over 30 mins by fluorescence assay
T1 sequence (whole entry): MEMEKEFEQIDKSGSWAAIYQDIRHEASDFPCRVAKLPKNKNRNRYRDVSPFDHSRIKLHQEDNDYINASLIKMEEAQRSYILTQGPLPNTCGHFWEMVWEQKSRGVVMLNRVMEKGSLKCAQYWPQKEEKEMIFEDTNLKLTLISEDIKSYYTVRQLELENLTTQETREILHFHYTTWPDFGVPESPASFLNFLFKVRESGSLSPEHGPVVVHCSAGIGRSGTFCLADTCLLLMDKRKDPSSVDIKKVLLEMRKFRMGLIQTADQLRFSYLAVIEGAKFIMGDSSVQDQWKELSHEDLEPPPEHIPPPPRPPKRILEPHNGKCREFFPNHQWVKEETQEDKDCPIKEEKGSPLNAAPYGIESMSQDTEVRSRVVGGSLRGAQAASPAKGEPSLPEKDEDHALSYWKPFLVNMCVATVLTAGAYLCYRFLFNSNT
Method in brief: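 Recombinant human PTP1B, 1.56 ng/well, in buffer of 25 mM HEPES, 50 mM NaCl, 2.5 mM EDTA, DTT and 0.01 mg/mL human albumin. Preincubated with compound for 30 min in the dark, then DiFMUP added (25 μL of 10 μM solution). Fluorescence read after 10 min (ex 360/em 465 nm). Triplicates; % inhibition relative to PTP inhibitor IV (0.16 mM) and buffer controls.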

HeLa [7] = test: Effect on mitochondrial membrane potential in human HeLa cells assessed as shift change at 5 uM after 1 hrs by Rhodamine 123 dye-based fluorescence assay; format: functional, cell-based
Method in brief: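 Mitochondrial potential: HeLa or MCF-7 cells treated with 5 µM (final) for 1, 2, 4 and 8 h. Rhodamine 123 added, cells incubated 30 min at 37 °C, washed with PBS, and analysed by flow cytometry. Fluorescence histogram shift is compared with control.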

HeLa [8] = test: Induction of caspase-dependent apoptosis in human HeLa cells assessed as activation of caspase-3 at 1 to 3 uM after 24 hrs by Western blot analysis; format: functional, cell-based
Method in brief: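 Cleaved caspase-3 immunoblot. Cells were exposed at 1, 3 and 5 µM for 24 h at 37 °C, with paclitaxel 3 µM as positive control. Lysis was in ice-cold Triton X-100 buffer, and protein was measured by BCA. Lysates were separated by electrophoresis, transferred to nitrocellulose and blocked in milk. Primary antibody was applied overnight at 4 °C and secondary for 1 h at 28 °C. Detection was by enhanced chemiluminescence.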

MCF7 [9] = test: Induction of caspase-dependent apoptosis in human MCF7 cells assessed as activation of caspase-6 at 1 to 3 uM after 24 hrs by Western blot analysis; format: functional, cell-based
Method in brief: (§2)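 Cells were treated at 1, 3 and 5 µM for 24 h at 37 °C. Lysis was in ice-cold Triton X-100 buffer with protease and phosphatase inhibitors; nuclear proteins were extracted separately. Protein was quantified by BCA. Lysates were separated by electrophoresis, transferred to nitrocellulose and blocked in non-fat milk for 1 h. Primary antibody was applied overnight at 4 °C and secondary for 1 h at 28 °C. Detection was by enhanced chemiluminescence.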

MCF7 [10] = test: Induction of caspase-dependent apoptosis in human MCF7 cells assessed as activation of caspase-8 at 1 to 3 uM after 24 hrs by Western blot analysis; format: functional, cell-based; method in brief: as §2
MCF7 [11] = test: Induction of caspase-dependent apoptosis in human MCF7 cells assessed as activation of caspase-9 at 1 to 3 uM after 24 hrs by Western blot analysis; format: functional, cell-based; method in brief: as §2
[12] = biological target: T2, Mitogen-activated protein kinase; ERK1/ERK2 (Homo sapiens) (UniProt P27361+P28482); test: Activation of ERK1/2 phosphorylation in human MCF7 cells assessed as increase in ratio of phosphorylated ERK1/2 to total ERK1/2 level at 5 uM in presence of ERK1/2 inhibitor PD98059 by ELISA; format: cell-based
Method in brief: (§3)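 Cell-based ELISA: HeLa or MCF-7 cells (20×10^3/well) grown overnight at 37 °C, 5% CO2, treated with 5 μM, then fixed and blocked. Probed with rabbit anti-total and anti-phospho P38, JNK or ERK1/2 (1:100), then HRP anti-rabbit IgG. Result is the phospho/total ratio; inhibitor arms use […], […] or SP600125. n=3.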

[13] = biological target: MAP kinase p38 (Homo sapiens) (UniProt O15264+Q15759+Q16539+P53778); test: Activation of MAPK p38 phosphorylation in human HeLa cells assessed as increase in ratio of phosphorylated p38 to total p38 level at 5 uM by ELISA; format: cell-based; method in brief: as §3
[14] = biological target: c-Jun N-terminal kinase, JNK (Homo sapiens) (UniProt P45983+P53779+P45984); test: Activation of JNK phosphorylation in human HeLa cells assessed as increase in ratio of phosphorylated JNK to total JNK level at 5 uM in presence of JNK inhibitor SP600125 by ELISA; format: cell-based; method in brief: as §3
MCF7 [15] = test: Induction of ERK/MAPK signal transduction pathway in human MCF7 cells assessed as increase in p21 level; format: cell-based
[16] = biological target: T2, Mitogen-activated protein kinase; ERK1/ERK2 (Homo sapiens); test: Induction of ERK/MAPK signal transduction pathway in human MCF7 cells assessed as increase ERK1/2 translocation; format: cell-based

T2 sequence (P27361 whole entry, looked up): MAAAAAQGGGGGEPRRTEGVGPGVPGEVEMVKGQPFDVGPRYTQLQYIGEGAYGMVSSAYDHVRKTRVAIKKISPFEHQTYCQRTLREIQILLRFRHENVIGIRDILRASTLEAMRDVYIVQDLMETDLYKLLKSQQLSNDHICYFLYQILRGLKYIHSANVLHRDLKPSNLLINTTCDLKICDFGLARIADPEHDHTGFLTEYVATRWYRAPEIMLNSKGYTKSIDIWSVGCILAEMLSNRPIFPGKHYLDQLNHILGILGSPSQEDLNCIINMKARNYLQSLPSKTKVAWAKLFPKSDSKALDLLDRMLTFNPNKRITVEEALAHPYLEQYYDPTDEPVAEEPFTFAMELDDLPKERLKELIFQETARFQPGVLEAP
T2 sequence (P28482 whole entry, looked up): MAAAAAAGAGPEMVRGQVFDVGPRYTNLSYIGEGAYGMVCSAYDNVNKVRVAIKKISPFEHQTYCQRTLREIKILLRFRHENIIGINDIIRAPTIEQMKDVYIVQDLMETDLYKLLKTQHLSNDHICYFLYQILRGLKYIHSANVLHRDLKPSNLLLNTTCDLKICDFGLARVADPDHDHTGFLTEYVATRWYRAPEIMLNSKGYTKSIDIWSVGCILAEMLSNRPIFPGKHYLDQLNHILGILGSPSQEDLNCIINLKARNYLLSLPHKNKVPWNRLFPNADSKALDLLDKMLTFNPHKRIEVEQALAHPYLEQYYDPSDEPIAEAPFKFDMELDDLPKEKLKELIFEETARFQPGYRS

inhibition [6]: Dose-dependent effect
Activity [12]: inactive
Activity [13]: Active
Activity [14]: inactive
Activity [16]: Active
Compound: Cn1cc(/C=N\NC(=O)c2cn(C)c3ccc(Br)cc23)c2ccccc21
Activity (MCF7 [1]): 4.71%
Activity (HeLa [2]): 0.57%
Activity (HeLa [3]): 0.3%
Activity (HeLa [4]): 71.74%
Activity (HeLa [5]): 42.4%
Activity (HeLa [7]): Active
Activity (HeLa [8]): inactive
Activity (MCF7 [9]): inactive
Activity (MCF7 [10]): inactive
Activity (MCF7 [11]): inactive
Activity (MCF7 [15]): Active
